Screening data from PubChem BioAssay.
HCT116 bCat-KO: beta-catenin-lacking colon tumor cell growth suppression; viability, % at 10 µM; AID 818; HCT116 beta-catenin knockout viability, CellTiter-Glo, 60 h; hits give low values; actives 1.5% (n = 140,000);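 active means viability at or under a set limit, the compound median less 4 SD, cut at about 6% in these data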;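 further: 0% = Hyamine 1622 control at 20 µM and 100% = untreated cell control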
HUVEC inhibit: inhibitors of human endothelial cell proliferation; HUVEC proliferation, CellTiter-Glo luminescence, 72 h; hits give low values; viability, % at 10 µM (by protocol); actives 1.1% (n = 86,000);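 active means viability at or below 30%; inactive means viability above 30%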;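 further: 100% = median luminescence of DMSO-only cell control wells on each plate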
HCT116 PTEN-null: suppresses growth of cells with PTEN deletion; HCT116 PTEN-null viability, CellTiter-Glo, 60 h; hits give low values; viability, % at 10 µM; actives 1.2% (n = 140,000);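 active means viability at or below a set limit, 4 SD under the median of all tested compounds, cut at about 3.7% in these data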;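 further: PTEN knockout HCT116 line with beta catenin targeted HCT116 as companion control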
Fibroblast inh: blocks proliferation of human lung fibroblasts | viability, % at 10 µM | actives 1.1% (n = 85,000) | LL 47 human lung fibroblast viability, ATP luminescence; hits give low values;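 active means viability at or below 50% in the single dose screen; inactive means viability above 50%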;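 further: compound exposure lasted 72 h before the ATP readout; 100% = median luminescence of untreated cell-only wells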
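Test system: LL 47 human lung fibroblasts / Quantity: 1,150 cells in each well / Medium: IMEM growth medium with 15% fetal bovine serum / Incubation: 72 h compound exposure at 37 °C after overnight plating / Detection: CellTiter-Glo luminescence measuring cellular ATP / Read-out: % viability versus median cells-only luminescence / Benchmarks: cell-only wells, no compound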
H69AR inhibit: blocks growth of human H69AR lung tumor cells | H69AR lung tumor viability, ATP luminescence, 72 h; hits give low values | viability, % at 10 µM | actives 6% (n = 85,000);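 active means viability at or below 40%; inactive means viability above 40%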;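 further: multidrug resistant small cell line overexpressing MRP-1 efflux transporter; 100% = mean luminescence of untreated control wells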
Numbers without * were called inactive; . = no result shown. This excerpt belongs to a sample that is enriched for hits.

SMILES | HCT116 bCat-KO | HUVEC inhibit | HCT116 PTEN-null | Fibroblast inh | H69AR inhibit
CSc1nnc(-c2sc3cc(C(F)(F)F)cnc3c2-c2ccccc2)n1C | 21 | 65 | 27 | 60 | 25*
COc1ccc(-c2cc(C(=O)Nc3ccc(Cl)cc3Cl)c3ccccc3n2)cc1OC | 5.4* | . | 6 | . | .
Cc1ccc(C(=O)NCCSC2CCCCC2)cc1S(=O)(=O)Nc1ccccc1 | 98 | . | 82 | . | .
O=C1c2ccccc2-c2onc3ccc(NCc4ccco4)c1c23 | 54 | 54 | 50 | 87 | 34*
Cc1ccc(-n2nnnc2SCC(=O)Nc2ccc3c(c2)COC3=O)cc1C | 83 | 89 | 80 | 27* | 95
COc1ccc(N2CS(=O)(=O)/C(=C/N(C)C)C2=O)cc1 | 98 | . | 86 | . | .
N#CC1=C(N)C(C#N)(C#N)C(c2cccnc2)C2CN(C(=O)OCc3ccccc3)CC=C12 (centres undefined) | 61 | 53 | 69 | 72 | 11*
COc1ccccc1/C=C/C(=O)c1c2c(c(C)[nH]c1=O)CCCC2 | 5.4* | . | 3.2* | . | .
O=C1c2ccccc2C(Nc2ccc3c(c2)OCCO3)N1Cc1ccccc1 (centres undefined) | 79 | 92 | 79 | 94 | 96
CCC(C(=O)O/N=C(\N)c1ccc(C)cc1)c1ccccc1 (centres undefined) | 100 | 86 | 100 | 93 | 53
CCOC(=O)c1nnc2c(Br)c(-c3ccccc3)nn2c1C | 96 | 105 | 89 | 106 | 95
Cc1nn(-c2ccccc2)c2nc(-c3ccncc3)cc(C(=O)NCc3ccco3)c12 | 60 | 70 | 54 | 92 | 31*
Cc1ccccc1C(=O)NC1CCN(CC(=O)Nc2nccs2)CC1 | 97 | 98 | 110 | 94 | 16*
Cc1cccnc1NC(=O)Nc1cccs1 | 82 | 89 | 87 | 98 | 110
CCOC(=O)Cn1c(=O)oc2cc(S(=O)(=O)Nc3ccc(N(CC)CC)cc3C)ccc21 | 6 | 2.4* | 21 | 6.0* | 94
CC1=C(C(=O)OCc2ccc3c(c2)OCO3)C(c2ccccc2OCc2ccccc2)NC(=O)N1 (centres undefined) | 60 | 86 | 56 | 96 | 77
C=CCN(c1ccccc1Cl)S(=O)(=O)c1cccc(C(=O)NCCc2ccc(OC)cc2)c1 | 59 | . | 53 | . | .
COc1cc(OC)c(OC)cc1CN1CCN(Cc2cccn2C)CC1 | 85 | . | 100 | . | .
CCOc1nc(-c2ccccc2)ccc1-c1noc(-c2ccc(OC)c(OC)c2)n1 | . | 71 | . | 99 | 32*
CC[N+](C)(CC)CC(O)COCC1COc2ccccc2O1 (centres undefined) | 93 | . | 89 | . | .
CC(NC(=O)c1ccc(Br)cc1)c1ccccc1 (centres undefined) | 84 | . | 88 | . | .
COc1ccc(-c2nn(-c3ccccc3)cc2/C=N/NC(=O)c2ccc3c(c2)OCO3)cc1 | 72 | . | 67 | . | .
Cc1onc(-c2c(F)cccc2Cl)c1C(=O)OCC(=O)NC(c1ccccc1)c1ccccc1 | 86 | . | 81 | . | .
OC(CN1CCN(c2ccccn2)CC1)Cn1c2ccc(Cl)cc2c2cc(Cl)ccc21 (centres undefined) | 13 | 41 | 12 | 94 | 1.3*
CCCCSc1nc(SCC(=O)NCc2ccco2)c2c3c(sc2n1)COC(C)(CC)C3 (centres undefined) | 76 | . | 74 | . | .
SMILES | HCT116 bCat-KO | HUVEC inhibit | HCT116 PTEN-null | Fibroblast inh | H69AR inhibit
COc1ccc(CN2C(=O)/C(=C/c3ccncc3)SC2=S)cc1 | 2.5* | . | 2.0* | . | .
Cc1nc(Nc2ccc3c(c2)OCCO3)c2oc3ccccc3c2n1 | 55 | 65 | 63 | 96 | 80
O=C(COC(=O)c1ccccc1NC(=O)C1CC1)c1ccc2c(c1)OCCO2 | 84 | . | 94 | . | .
CCOc1ccccc1NC(=O)C(=O)/C=C(\O)c1cc(OC)ccc1OC | 77 | 71 | 86 | 81 | 8.4*
CCn1c(=O)cc(SCC(=O)Nc2ccc(OC)c(OC)c2)c2ccccc21 | 70 | 86 | 83 | 102 | 78
Oc1ccc(Br)cc1-c1cc(-c2ccccc2)n[nH]1 | 13 | 27* | 19 | 71 | 6.3*
CCOC(=O)c1c(C)[nH]c(C(=O)OCC(=O)Nc2cc(C)ccc2OC)c1C | 2.2* | 31 | 13 | 23* | 16*
Cn1c(=O)c2c(SCC(=O)NCC3CCCO3)nc(-c3cccs3)nc2n(C)c1=O (centres undefined) | . | 89 | . | 96 | 29*
